This is a sample that favours compounds with a hit; in the whole collection about 1.3% have one here.
PAX8 inh HTS = lowers PAX8-driven luciferase in RMG-I cells; RMG-I TPO-luciferase reporter, SteadyGlo, 24 h; inhibition, % at 12.6 µM; 360,000 tested, 1.2% active;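 active means mean replicate inhibition at least 60% with every replicate also reaching 60%; inconclusive means only one of the two criteria is met; inactive means mean below 60% and not all replicates reaching 60%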;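 further: luciferase light reporting Pax8 driven TPO promoter activity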
RAD54 inh = inhibitors of human RAD54 branch migration; Q92698; inhibition, % at 10.4 µM; AID 602329; 360,000 tested, 0.14% active; RAD54 Holliday junction branch migration, FAM/BHQ fluorescence;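 active means mean normalized replicate activity at least 40 and at least half of replicates scoring 40 or more; inconclusive means only one of the two criteria met; inactive means mean below 40 and under half of replicates reaching 40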;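 further: inhibitors cause a drop in the FAM fluorescence signal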
RAD52 anneal inh = blocks human RAD52 DNA annealing; inhibition, % at 18.7 µM; 360,000 tested, 0.46% active; recombinant RAD52 DNA annealing, FRET fluorescence;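 active means every replicate showing at least 50% inhibition; inconclusive means mean inhibition at least 50% but not in every replicate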
Target sequence (P43351 whole entry, looked up): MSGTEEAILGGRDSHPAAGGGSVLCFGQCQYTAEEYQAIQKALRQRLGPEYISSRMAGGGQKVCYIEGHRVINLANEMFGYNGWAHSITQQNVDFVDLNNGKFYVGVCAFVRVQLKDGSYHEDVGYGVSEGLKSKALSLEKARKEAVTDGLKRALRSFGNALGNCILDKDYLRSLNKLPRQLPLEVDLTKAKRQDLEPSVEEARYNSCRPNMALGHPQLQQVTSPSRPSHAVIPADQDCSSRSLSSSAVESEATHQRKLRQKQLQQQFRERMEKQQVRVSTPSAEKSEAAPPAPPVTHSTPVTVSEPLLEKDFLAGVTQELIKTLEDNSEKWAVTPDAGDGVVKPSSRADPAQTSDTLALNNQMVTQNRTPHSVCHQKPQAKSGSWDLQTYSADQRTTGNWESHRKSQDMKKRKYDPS
FN deposit inh = fibronectin deposition inhibition; AH1F fibroblasts, Alexa488-fibronectin deposition fluorescence, overnight; inhibition, % at 12.6 µM; 350,000 tested, 0.086% active; AID 743247;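 active means mean inhibition across replicates of 30% or more, regardless of how many single replicates reach that level; inconclusive means mean under 30% yet at least half of replicates reach 30%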
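Material: AH1F fibroblast monolayer depositing Alexa488-labelled fibronectin into matrix / Amount: 10000 AH1F cells per well / Signal: fluorescence 485/525 nm / Medium: DMEM, 2% serum / Compound: single dose, pinned / Incubation: 1 h cell adhesion before compound, then overnight fibronectin incubation / Reagent: Alexa488-FN, 24 nM final / Read-out: inhibition of fibronectin deposition signal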
DNA binder FP = binds DNA, flagging false RAD52 inhibitor hits. AID 652128. shares compounds with RAD52 anneal inh. 1,000 tested, 8% active. Salmon sperm DNA/acridine orange FP displacement, DNA binding. AC50, µM;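 active means fitted half-maximal concentration for signal loss at or below twice the highest dose tested, in every separate run, actives reach about 64 µM in these data; inconclusive means runs disagree, or flat partial signal loss, or poor fit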
A number is an active result.

How did CCOC(=O)c1cnc2c(ccc3ccccc32)c1NCCN(C)C do in these assays?
PAX8 inh HTS: inactive; RAD54 inh: 80; RAD52 anneal inh: 79; FN deposit inh: inactive; DNA binder FP: inactive

Results for c1ccc2c(c1)c1c(c3ccccc32)CN2CCCC2C1 (centres undefined) ?
RAD52 anneal inh: 103.4; FN deposit inh: inactive; DNA binder FP: 24.8µM

Results for N#C[C@@H]1[C@H](c2ccc(C#CC3CCCC3)cc2)[C@@H](CO)N1C(=O)Nc1ccc(F)cc1 ?
PAX8 inh HTS: inactive; RAD54 inh: inactive; RAD52 anneal inh: inactive; FN deposit inh: inactive

How did COC(=O)c1cc(C(=O)OC)n(Cc2ccc(F)cc2)n1 do in these assays?
RAD54 inh: inactive; RAD52 anneal inh: inactive; FN deposit inh: inactive

How did COCC(=O)N1CC2(C1)CN(C(=O)NC1CCCC1)[C@H](CO)c1c2c2ccc(OC)cc2n1C do in these assays?
PAX8 inh HTS: inactive; RAD52 anneal inh: inactive; FN deposit inh: inactive

What do the screens show for `CCN1CCN(Cc2ccc(NC(=O)c3ccc(C)c(NC(=O)c4csc(-c5ccncc5)n4)c3)cc2C(F)(F)F)CC1`?
PAX8 inh HTS: inactive; RAD54 inh: inactive; RAD52 anneal inh: 74.8; FN deposit inh: inactive; DNA binder FP: inactive

Results for COc1ccccc1CN1C[C@@H]2N[C@H](C1)C2c1ccc(-c2ccc(C#N)cc2)cc1 (some centres undefined) ?
PAX8 inh HTS: inconclusive; RAD52 anneal inh: inactive; FN deposit inh: inactive

Results for O=C1c2ccccc2C(=O)N1CC(O)COCc1ccccc1 (centres undefined) ?
RAD54 inh: inactive; FN deposit inh: inactive

Results for Cc1ccc[n+](CC(=O)Nc2ccc(N(C)C)cc2)c1 ?
PAX8 inh HTS: inactive; RAD54 inh: inactive; RAD52 anneal inh: 78.4; FN deposit inh: inactive; DNA binder FP: inactive

How did CCN1CCN(Cc2ccc(NC(=O)c3cc(NC(=O)c4ccc5n[nH]nc5c4)cc(OC)c3)cc2C(F)(F)F)CC1 do in these assays?
PAX8 inh HTS: inactive; RAD54 inh: inactive; RAD52 anneal inh: inactive; FN deposit inh: inactive

Results for CCOC(=O)c1c(CN(C)C)n(C)c2c(O)c(N=NC(N)=O)c3ccc(Br)cc3c12 ?
PAX8 inh HTS: inactive; RAD54 inh: 58.0; RAD52 anneal inh: 101.0; FN deposit inh: inactive; DNA binder FP: inactive

What do the screens show for `COc1ccc(CN(C)C[C@H]2Oc3ccc(NC(=O)Nc4c(C)noc4C)cc3C(=O)N([C@@H](C)CO)C[C@@H]2C)cc1`?
PAX8 inh HTS: inactive; RAD54 inh: inactive; RAD52 anneal inh: inactive; FN deposit inh: inactive

Results for CCCNC(=O)CC(NS(=O)(=O)c1ccc(NC(C)=O)cc1)C(C)C (centres undefined) ?
PAX8 inh HTS: inactive; RAD54 inh: inactive; RAD52 anneal inh: inactive; FN deposit inh: inactive

How did Cc1cccc2sc(N(CCCN(C)C)C(=O)COc3ccc(Cl)cc3)nc12 do in these assays?
PAX8 inh HTS: inactive; RAD52 anneal inh: 50; FN deposit inh: inactive; DNA binder FP: inactive

What do the screens show for `Cc1ccc2c(c1)c1c(n2CC(O)Cn2c(C)nc3ccccc32)CCCC1` (centres undefined)?
PAX8 inh HTS: inactive; RAD54 inh: inactive; RAD52 anneal inh: inactive; FN deposit inh: inactive

How did N#C[C@H]1[C@H](c2ccc(C#CC3CCCC3)cc2)[C@H](CO)N1S(=O)(=O)c1ccccc1 do in these assays?
PAX8 inh HTS: inactive; RAD54 inh: inactive; RAD52 anneal inh: inactive; FN deposit inh: inactive

How did CN(C)c1ccc(NC(=O)C[n+]2ccccc2)cc1 do in these assays?
PAX8 inh HTS: inactive; RAD54 inh: inactive; RAD52 anneal inh: inactive; FN deposit inh: inactive; DNA binder FP: inactive

Results for CC(=O)c1ccc(N(C(=O)Cc2c[nH]c3ccccc23)C(C(=O)NC2CCCCC2)c2cccs2)cc1 (centres undefined) ?
PAX8 inh HTS: inactive; RAD54 inh: inactive; FN deposit inh: inactive

How did C[C@H]1CN([C@@H](C)CO)S(=O)(=O)c2ccc(C#Cc3ccccc3F)cc2O[C@H]1CN(C)C do in these assays?
RAD54 inh: inactive; RAD52 anneal inh: inactive; FN deposit inh: inactive

What do the screens show for `Cc1ccc2sc(N(CCCN(C)C)C(=O)CN3C(=O)c4ccccc4C3=O)nc2c1C`?
PAX8 inh HTS: inactive; RAD54 inh: inactive; RAD52 anneal inh: 69; FN deposit inh: inactive; DNA binder FP: inactive

What do the screens show for `O=C(NCCCN1CCCC1)c1ccc2c(c1)N(Cc1cccc(Cl)c1)C(=O)c1ccccc1S2=O` (centres undefined)?
PAX8 inh HTS: inactive; RAD54 inh: inactive; RAD52 anneal inh: 67.3; FN deposit inh: inactive; DNA binder FP: inactive

How did CN(C)CCNC(=O)c1cccc2nc3cccc(F)c3nc12 do in these assays?
PAX8 inh HTS: inactive; RAD52 anneal inh: 97; FN deposit inh: inactive; DNA binder FP: 18µM

What do the screens show for `Fc1ccc(/C=N/n2c(C3CCCCC3)n[nH]c2=S)cc1`?
PAX8 inh HTS: inactive; RAD54 inh: inactive; RAD52 anneal inh: inactive; FN deposit inh: inactive

Results for Cc1ccccc1OCC(O)CNC1CCC(NCC(O)COc2ccccc2C)CC1 (centres undefined) ?
PAX8 inh HTS: 114; RAD54 inh: inactive; RAD52 anneal inh: inactive; FN deposit inh: inactive; DNA binder FP: inactive

What do the screens show for `C[C@H]1CN([C@@H](C)CO)C(=O)c2c(c3ccccc3n2C)-c2ccccc2CO[C@@H]1CN(C)S(=O)(=O)c1ccc([N+](=O)[O-])cc1`?
PAX8 inh HTS: inactive; RAD52 anneal inh: inactive; FN deposit inh: inactive

What do the screens show for `O=C(CC1SC(=Nc2ccc(OC(F)F)cc2)N(CCN2CCOCC2)C1=O)Nc1ccc(F)cc1F` (centres undefined)?
PAX8 inh HTS: inactive; RAD54 inh: inactive; RAD52 anneal inh: inactive

How did C[C@@H]1CN([C@@H](C)CO)S(=O)(=O)c2ccc(C#Cc3cccc(F)c3)cc2O[C@@H]1CN(C)S(=O)(=O)c1cn(C)cn1 do in these assays?
RAD54 inh: inactive; RAD52 anneal inh: inactive; FN deposit inh: inactive

Results for C#CCOCCOCCOCCNc1nc(N2CCN(C(=O)[C@H](CCCN=C(N)N)n3cc(C(N)[C@@H](C)CC)nn3)CC2)nc(N2CCN(C(=O)[C@H](CCCCN)n3cc([C@@H](N)[C@H](C)CC)nn3)CC2)n1 (some centres undefined) ?
PAX8 inh HTS: inactive; RAD54 inh: inactive; RAD52 anneal inh: 63; FN deposit inh: inactive; DNA binder FP: inactive

How did COC(=O)C1C2CC3c4[nH]c5cc(OC)ccc5c4CCN3CC2CC(OC(=O)CC(C)=O)C1OC (centres undefined) do in these assays?
PAX8 inh HTS: inactive; RAD52 anneal inh: inactive; FN deposit inh: inactive

Results for CCCCCCCCCCOC(=O)Cn1c(COc2cccc(C)c2)[n+](C)c2ccccc21 ?
PAX8 inh HTS: inactive; RAD54 inh: 52.1; RAD52 anneal inh: 79.5; FN deposit inh: inactive; DNA binder FP: inconclusive

Results for CN1CCN(CCCNc2nc3ccccc3c3nc(-c4ccccc4)nn23)CC1 ?
PAX8 inh HTS: inactive; RAD52 anneal inh: 66; FN deposit inh: inactive; DNA binder FP: inactive

How did COc1ccc(/C=N/NC(=O)c2cccc(C(=O)N/N=C/c3ccc(OC)c(OC)c3)n2)cc1OC do in these assays?
PAX8 inh HTS: inactive; RAD54 inh: inactive; RAD52 anneal inh: inactive; FN deposit inh: inactive

What do the screens show for `COc1ccc(CN(C)C[C@@H]2Oc3ccc(NC(=O)NC4CCCCC4)cc3C(=O)N([C@H](C)CO)C[C@H]2C)cc1`?
PAX8 inh HTS: inactive; RAD54 inh: inactive; RAD52 anneal inh: inactive

How did COC(=O)C1C(=O)C2=C(CC1C)NC(C)=C(C(=O)OCc1ccc(OC)cc1)C2c1ccc(C)o1 (centres undefined) do in these assays?
PAX8 inh HTS: inactive; RAD54 inh: inactive; FN deposit inh: inactive

What do the screens show for `NC(N)=Nc1cc2ccccc2c2ccccc12`?
PAX8 inh HTS: inactive; RAD52 anneal inh: 56; FN deposit inh: inactive; DNA binder FP: inactive

What do the screens show for `NC(N)=N/N=C/c1ccc(OCc2ccccc2Cl)cc1`?
RAD54 inh: inactive; RAD52 anneal inh: inactive; DNA binder FP: inactive

High-throughput results from PubChem.
